Experimental data taken from ChEMBL document CHEMBL4152216, “Syntheses and anti-pancreatic cancer activities of rakicidin A analogues” (Eur J Med Chem, 2018).

Assays:
PANC-1 [1] = assay: Cytotoxicity against human PANC1 cells after 72 hrs under normoxic condition by MTT assay; format: functional, cell-based; details: PANC-1, 72 h
Procedure, shortened: (§1)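 PANC-1, PATU8988T and ASPC-1 cells were grown in DMEM with 10% FBS at 37 °C and 5% CO2, then seeded at 4000 cells/well. Compounds were added at various concentrations after 6 h. Normoxic plates stayed at 37 °C, 5% CO2. Hypoxic plates went into a chamber purged 10 min with 5% CO2/1% O2/94% N2, sealed, at 37 °C. After 72 h, MTT was added for 4 h, formazan dissolved in DMSO and read at 570 nm. IC50 is the mean ± SD of three independent experiments.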

PANC-1 [2] = assay: Cytotoxicity against human PANC1 cells after 72 hrs under hypoxic condition by MTT assay; format: functional, cell-based; details: PANC-1, 72 h; procedure, shortened: as §1
PaTu 8988t [3] = assay: Selectivity index, ratio of IC50 against human PA-TU-8988T cells under normoxic condition to IC50 for human PA-TU-8988T cells under hypoxic condition; format: functional
Procedure, shortened: (§2)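 Hypoxic selectivity index is IC50 (normoxia)/IC50 (hypoxia). Both IC50s come from the 72 h MTT assay in the same cell line, run under normoxia (37 °C, 5% CO2) or a sealed 1% O2/5% CO2/94% N2 chamber, each the mean of three independent experiments.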

PaTu 8988t [4] = assay: Cytotoxicity against human PA-TU-8988T cells after 72 hrs under hypoxic condition by MTT assay; format: functional, cell-based; procedure, shortened: as §1
PaTu 8988t [5] = assay: Cytotoxicity against human PA-TU-8988T cells after 72 hrs under normoxic condition by MTT assay; format: functional, cell-based; procedure, shortened: as §1
ASPC1 [6] = assay: Cytotoxicity against human Aspc-1 cells after 72 hrs under hypoxic condition by MTT assay; format: functional, cell-based; details: ASPC1, 72 h; procedure, shortened: as §1
ASPC1 [7] = assay: Cytotoxicity against human Aspc-1 cells after 72 hrs under normoxic condition by MTT assay; format: functional, cell-based; details: ASPC1, 72 h; procedure, shortened: as §1
ASPC1 [8] = assay: Selectivity index, ratio of IC50 against human Aspc-1 cells under normoxic condition to IC50 for human Aspc-1 cells under hypoxic condition; format: functional; procedure, shortened: as §2
PANC-1 [9] = assay: Selectivity index, ratio of IC50 against human PANC1 cells under normoxic condition to IC50 for human PANC1 cells under hypoxic condition; format: functional; procedure, shortened: as §2
PANC-1 [10] = assay: Inhibition of cancer stem cell population of human PANC1 cells assessed as CD24+/CD44+/ESA+ cell population level at 0.15 uM after 48 hrs by flow cytometric analysis (reference value: 1.7%); format: functional; parameters: scale not given: the % may be the effect or the level left

SMILES | IC50 (PANC-1 [1]) | IC50 (PANC-1 [2]) | Ratio IC50 (PaTu 8988t [3]) | IC50 (PaTu 8988t [4]) | IC50 (PaTu 8988t [5]) | IC50 (ASPC1 [6]) | IC50 (ASPC1 [7]) | Ratio IC50 (ASPC1 [8]) | Ratio IC50 (PANC-1 [9]) | Activity (PANC-1 [10])
CCCCCCCCCCCCCC[C@@H](C)[C@@H]1OC(=O)[C@H](CC(=O)NC2CC2)NC(=O)CN(C)C(=O)/C=C/C(CO[Si](c2ccccc2)(c2ccccc2)C(C)(C)C)NC(=O)[C@H]1C (some centres not stated) | > 10000 nM | > 10000 nM | – | – | – | – | – | – | – | –
C=C1/C=C/C(=O)N(C)C(C)C(=O)N[C@@H]([C@H](O)C(=O)OC)C(=O)O[C@@H]([C@H](C)CCCCCCCCCCCC(C)C)[C@H](C)C(=O)N1 (single isomer, unassigned; 1c) | 410 nM | 43 nM | 2.79 | 200 nM | 540 nM | 200 nM | 1200 nM | 5.71 | 9.53 | –
C=C1/C=C/C(=O)N(C)CC(=O)N[C@@H](CC(=O)OC)C(=O)O[C@@H]([C@H](C)CCCCCCCCCCCCCC)[C@H](C)C(=O)N1 | 120 nM | 58 nM | 1.87 | 340 nM | 640 nM | 350 nM | 980 nM | 2.8 | 1.98 | 0.7%
C=C1/C=C/C(=O)N(C)CC(=O)N[C@@H]([C@H](O)C(=O)OC)C(=O)O[C@@H]([C@H](C)CCCCCCCCCCCC(C)C)[C@H](C)C(=O)N1 | 270 nM | 90 nM | 3.91 | 120 nM | 450 nM | 150 nM | 540 nM | 3.63 | 2.98 | 0.83%
C#CCOC(=O)C[C@@H]1NC(=O)CN(C)C(=O)/C=C/C(=C)NC(=O)[C@@H](C)[C@H]([C@H](C)CCCCCCCCCCCC(C)C)OC1=O | 150 nM | 66 nM | 2.8 | 110 nM | 300 nM | 120 nM | 260 nM | 2.23 | 2.21 | 1.9%
C=C1/C=C/C(=O)N(C)CC(=O)N[C@@H](C(C)C)C(=O)O[C@@H]([C@H](C)CCCCCCCCCCCCCC)[C@H](C)C(=O)N1 | 1000 nM | 350 nM | – | – | – | – | – | – | 3 | –
C=C1/C=C/C(=O)N(C)CC(=O)O[C@@H](CCCCCCCCCCCCC)[C@H](C)C(=O)[C@](C)(O)C(=O)NCC(=O)N1 | 650 nM | 15 nM | – | – | – | – | – | – | 43.33 | –
C=C1/C=C/C(=O)N(C)CC(=O)N[C@@H](CCC(=O)OC)C(=O)O[C@@H]([C@H](C)CCCCCCCCCCCCCC)[C@H](C)C(=O)N1 | 1100 nM | 300 nM | – | – | – | – | – | – | 3.54 | –
C=C1/C=C/C(=O)N(C)CC(=O)N[C@@H](Cc2ccccc2)C(=O)O[C@@H]([C@H](C)CCCCCCCCCCCCCC)[C@H](C)C(=O)N1 | 430 nM | 120 nM | 2.14 | 650 nM | 1400 nM | 600 nM | 1400 nM | 2.4 | 3.76 | 1.6%
C=C1/C=C/C(=O)N(C)CC(=O)N[C@@H](CC(=O)OCC)C(=O)O[C@@H]([C@H](C)CCCCCCCCCCCC(C)C)[C@H](C)C(=O)N1 | 180 nM | 74 nM | 2.89 | 110 nM | 320 nM | 150 nM | 280 nM | 1.85 | 2.43 | –
C=C1/C=C/C(=O)N(CC(F)(F)F)CC(=O)N[C@@H]([C@H](O)C(=O)OC)C(=O)O[C@@H]([C@H](C)CCCCCCCCCCCC(C)C)[C@H](C)C(=O)N1 | 2500 nM | 1500 nM | – | – | – | – | – | – | 1.72 | –
